VLA-4 inh – inhibition in a human VLA-4 binding assay. VLA-4 expressing cells, ligand binding flow cytometry. inhibition, % (about 7 µM as worked out from the volumes in the protocol). actives 0.2% (n = 330,000). AID 2557; in the data active = inhibition above about 50%
CHT allo act – allosterically activates the human high affinity choline transporter. Q9GZV3. CHT-expressing cells, membrane potential dye, choline EC20; hits give high values; LV-AA mutant CHT in HEK293 cells. B-score at 10 µM. actives 0.49% (n = 310,000). AID 488977;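 active = initial fluorescence not abnormally high and integrated response B-score, plate-corrected, over 3 SD above library mean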
Target sequence (Q9GZV3 whole entry, looked up): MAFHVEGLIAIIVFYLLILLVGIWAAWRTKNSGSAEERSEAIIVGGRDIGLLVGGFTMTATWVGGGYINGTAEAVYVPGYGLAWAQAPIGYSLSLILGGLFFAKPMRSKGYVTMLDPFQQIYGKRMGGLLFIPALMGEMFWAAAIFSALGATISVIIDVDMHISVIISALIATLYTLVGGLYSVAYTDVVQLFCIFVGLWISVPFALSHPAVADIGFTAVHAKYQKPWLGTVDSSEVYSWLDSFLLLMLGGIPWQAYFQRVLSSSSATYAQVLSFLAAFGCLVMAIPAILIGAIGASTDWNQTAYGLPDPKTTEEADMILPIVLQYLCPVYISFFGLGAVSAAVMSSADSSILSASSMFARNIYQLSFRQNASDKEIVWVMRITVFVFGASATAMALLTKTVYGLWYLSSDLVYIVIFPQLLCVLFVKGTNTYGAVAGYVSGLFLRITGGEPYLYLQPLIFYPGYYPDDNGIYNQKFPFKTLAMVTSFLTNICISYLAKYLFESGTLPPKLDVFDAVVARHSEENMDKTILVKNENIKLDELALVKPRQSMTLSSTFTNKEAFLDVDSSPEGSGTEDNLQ
CHT inh – human CHT choline transport inhibition; CHT-expressing cells, membrane potential dye, choline response; hits give low values; B-score at 10 µM; actives 0.86% (n = 310,000);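 active = B-score over 3 SD under the library average, and starting fluorescence ratio not unusually high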;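 note: choline stimulus applied at its EC90 after an EC20 pre-addition; B-score computed on integrated fluorescence ratio after choline addition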
T cell modulator – T cell immune modulators affecting CD8 T cell-vesicle binding; 2C CD8+ T cell-vesicle binding, flow cytometry; hits give low values; response (vesicle binding), % at 7 µM; actives 0.068% (n = 330,000); AID 2052;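 active = response, share of CD8 T cells binding vesicles, and their 90th percentile fluorescence all below set limits, cut at about 80% in these data, passing the limit was not always enough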;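 note: values below 100% mean blocked vesicle binding to the CD8+ T cells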
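Also added: QL9-peptide-loaded Drosophila micro-vesicles bearing Ld, ICAM-1 and B7-1; Test system: purified 2C TCR transgenic mouse naive CD8+ T cells; Measured by: cytometric PE anti-B7-1 and Alexa647 anti-CD8 signals after 1% paraformaldehyde fixation; Timing: binding step 1.5 h, 37 °C, antibody labelling 20 min, ice.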
CHT inh conf – human CHT inhibition, confirmatory screen; shares compounds with CHT inh; CHT-expressing cells, choline membrane potential dye; LV-to-AA substituted CHT, HEK293 cells; CHT activity remaining % of control (hits give low values), % at 10 µM; actives 70% (n = 2,400); AID 493221;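 active = choline transporter activity left, mean of duplicates at 10 µM, below buffer-only control mean minus 3 SD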;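 note: depolarization triggered by choline at its EC90 following an EC20 pre-addition; 0% = hemicholinium-3 full block and 100% = buffer-only control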
HEK293 MPD ctr – CHT inhibitor counter-screen hit in parental HEK293 cells; shares compounds with CHT inh; membrane potential dye, choline response; active = decrease or increase beyond buffer ±3SD; membrane potential ratio readout (active if shifted either direction beyond buffer ±3SD; no single direction) at 10 µM; actives 4% (n = 2,400);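 note: parental cells lack the transporter so any hit is non-specific; ratio is peak minus trough fluorescence over baseline after EC90 choline challenge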
An asterisk follows results filed as active; i = inactive; . = no result shown. Sampled rows, rich in hits. Any-hit rate of the full collection: about 1.5%.

SMILES | VLA-4 inh | CHT allo act | CHT inh | T cell modulator | CHT inh conf | HEK293 MPD ctr
C[C@H]1COC(=O)[C@H](CC(=O)OC(C)(C)C)C/C=C\C[C@@H](CC(=O)N[C@@H](CO)Cc2ccccc2)C(=O)N1 | 0 | . | . | 203 | . | .
CCOC(=O)C1CCCN(C(=O)Cc2c(F)cccc2Cl)C1 (centres undefined) | 1 | i | -5.7* | 464 | 53%* | i
CCCC(=O)Nc1cccc(NC(=O)c2ccc([N+](=O)[O-])cc2Cl)c1 | 8 | i | -6.6* | 169 | 61%* | i
O=C(OC(C(=O)NCc1ccccc1)c1ccccc1F)c1ccco1 (centres undefined) | 3 | i | i | i | . | .
CN(c1ccc(Cl)cc1)S(=O)(=O)c1nnc(NC(=O)C(C)(C)C)s1 | 5 | i | i | 210 | . | .
CCOC(=O)N1CCN(C(=O)CCCn2c(=S)[nH]c3ccsc3c2=O)CC1 | 1 | i | -12* | 208 | 6.4%* | i
CCOC(=O)c1nc(S(C)(=O)=O)ncc1N1CCOCC1 | 8 | i | i | 381 | . | .
COc1ccc(CCn2c(=N)c(C(=O)NCC3CCCO3)cc3c(=O)n4ccccc4nc32)cc1 (centres undefined) | -8 | i | i | 368 | . | .
Cc1cc2[nH]c3ccccc3c2c(C)n1 | -12 | i | -7.3* | 396 | 34%* | i
COc1cc(/C=C2\S/C(=N/S(=O)(=O)c3ccccc3)NC2=O)c([N+](=O)[O-])cc1OC | -6 | i | -8.2* | 302 | 53%* | i
Fc1ccc(OCCOCCOc2cccc3[nH]ccc23)cc1 | 14 | i | -5.3* | 225 | i | i
O=C(CCl)N(C1CCCC1)C1CCS(=O)(=O)C1 (centres undefined) | 10 | i | -5.1* | 351 | i | i
O=C(c1ccnc(Cl)c1)N1CCCC(N2CCN(c3ccccc3F)CC2)C1 (centres undefined) | 6 | i | i | 331 | . | .
CCCCn1nc2cc(C(=O)N[C@H](C)C3CCCCC3)ccc2c1OCC | . | i | -11* | . | 5.4%* | i
CS(=O)(=O)c1ncc(Cl)c(C(=O)Nc2ccc(N3CCOCC3)cc2)n1 | 16 | i | -6.9* | 350 | 56%* | i
CC(c1ccccc1)n1c(SCC(=O)Nc2ccccc2)n[nH]c1=O (centres undefined) | 2 | i | i | 141 | . | .
Fc1cccc(Cc2noc(CN3CCC(c4ccncc4)CC3)n2)c1 | 6 | i | -5.6* | 99 | 30%* | i
Cc1ccc(C(=O)Nc2ccc(S(=O)(=O)NC3=NCCCCC3)cc2)c(C)c1 | -2 | i | -5.9* | 266 | 19%* | i
Cn1c(=O)c2c(nc(N3CCOCC3)n2CCc2ccccc2)n(C)c1=O | 0 | i | i | i | . | .
O=C(CSc1nnc(NC2CC2)s1)NN1C(=O)NC2(CCCCC2)C1=O | -5 | . | . | 618 | . | .
CC(C)OC(=O)CN1CCN(S(=O)(=O)c2cc(Cl)ccc2Cl)CC1 | 14 | i | -6.4* | 211 | 66%* | i
CCN1CCN(c2ncnc3scc(-c4ccc(OC)cc4)c23)CC1 | 5 | i | -5.3* | 341 | 51%* | i
Cc1ccccc1Nc1c(-c2cccnc2)nc2ccc(Br)cn12 | 5 | i | i | 296 | . | .
Cc1cc(=O)[nH]c(SCCOc2ccc3c(c2)CCC3)n1 | 8 | i | i | 583 | . | .
COc1ccccc1C(=O)Nc1ccc2c(c1)nc(CN1CCCCC1)n2C | -4 | i | i | 84 | . | .
SMILES | VLA-4 inh | CHT allo act | CHT inh | T cell modulator | CHT inh conf | HEK293 MPD ctr
Fc1cccc(C2CCCCN2Cc2nc(C3CC3)no2)c1 (centres undefined) | -4 | i | i | 308 | . | .
O=C(c1ccc(Oc2cc(Cl)cc(Cl)c2)o1)N1CCCCC1 | 21 | i | i | i | . | .
O=C(NCCOC12CC3CC(CC(C3)C1)C2)c1cccc(Br)c1 | 0 | i | i | 268 | . | .
COc1ccc(C(C(=O)NC2CCCCC2)N(C(=O)c2cccs2)c2ccc3c(c2)OCO3)cc1 (centres undefined) | 26 | i | i | 351 | . | .
Oc1ccc(/C=N/n2c(-c3ccccc3)n[nH]c2=S)cc1Br | -1 | i | -6* | 121 | 54%* | i
CCS(=O)(=O)N1CCN(c2ccc([N+](=O)[O-])c(NC(C)c3ccccc3)c2)CC1 (centres undefined) | 1 | i | i | 184 | . | .
CCCCc1ccc(NC(=O)CSc2nc(=O)n(CCCN3CCOCC3)c3c2CCC3)cc1 | -16 | i | -7.9* | 171 | 21%* | i
COC(=O)c1c(NC(=O)c2cccc(S(=O)(=O)N3CCN(C)CC3)c2)sc(C)c1C | 3 | i | i | 588 | . | .
COC(=O)CC1C(=O)NCCN1C(=O)c1cc(OC)c(OC)cc1OC (centres undefined) | 6 | i | i | 103 | . | .
COc1ccc(CN(C(=O)c2cccs2)c2ccccc2)cc1 | 2 | i | i | i | . | .
O=C(C1CCN(S(=O)(=O)c2c(Cl)cccc2Cl)CC1)N1CCCCCCC1 | 8 | i | i | 384 | . | .
CC1(C)CCCN(C(=O)c2ccc3c(c2NCCO)C(=O)c2ccccc2C3=O)C1 | -10 | i | -7.2* | 888 | 42%* | 2.6*
Cc1ccc2nsnc2c1S(=O)(=O)N1CCN(CCc2ccccc2)CC1 | -9 | i | -11* | 264 | 41%* | i
CCOc1cc(C(=O)OCC(=O)N(C)c2ccccc2)cc(OCC)c1OCC | 19 | i | i | 207 | . | .
N=C(N)SCCc1cnc[nH]1 | 29 | i | i | 491 | . | .
CC1CCCCN1C(=O)c1ccc(C(=O)Nc2ccc(F)cc2)cc1 (centres undefined) | 0 | i | -6.4* | 170 | 45%* | i
Cc1ccc(S(=O)(=O)n2nnc3ccccc32)c(C)c1C | 27 | i | i | 120 | . | .
O=C(c1ccc(Cl)c(S(=O)(=O)N2CCCC2)c1)N1CCN(c2ccccc2)CC1 | -7 | i | -6* | 260 | 42%* | i
O=C(C[n+]1cccc(Br)c1)c1ccc(-c2ccccc2)cc1 | -19 | i | -15* | 264 | -0.8%* | i
CC(CCc1ccccc1)NC(=O)/C=C/c1ccccc1 (centres undefined) | -10 | i | i | 372 | . | .
CN(Cc1cccs1)c1ncnc2sccc12 | 1 | i | -7.4* | 792 | 50%* | i
O=C(CSc1nnc(NC(=O)c2c(F)cccc2F)s1)NC1CCCCC1 | 1 | i | i | 771 | . | .
O=S(=O)(NC1c2cccc3cccc(c23)C1Sc1ncccn1)c1ccccc1 (centres undefined) | 4 | i | i | 815 | . | .
Cc1cc(F)ccc1S(=O)(=O)N(CC(=O)N1CCOCC1)CC(=O)N1CCOCC1 | -6 | . | . | 184 | . | .
N#CCCN(Cc1cccnc1)C(=S)NC(=O)C1CC1 | -8 | i | i | 320 | . | .

Screening results: PubChem, several laboratories
